Data as given in ChEMBL document CHEMBL3124940, “Design, synthesis and biological evaluation of D-ring opened galantamine analogs as multifunctional anti-Alzheimer agents” (Eur J Med Chem, 2014).

How the values were obtained:
[1] = Selectivity ratio of IC50 for electric eel AChE to IC50 for equine serum BChE
How it was run: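 AChE is electric eel Type VI-S with acetylthiocholine; BChE is equine serum with butyrylthiocholine. At least five concentrations, each in triplicate. Ratio = IC50(AChE)/IC50(BChE).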

Acetylcholinesterase = Acetylcholinesterase (Electrophorus electricus, UniProt O42275); assay: Inhibition of electric eel AChE using acetylthiocholine iodide as substrate preincubated for 5 mins followed by substrate addition measured after 5 mins by Ellman's method
Cholinesterase = Cholinesterase (Equus caballus, UniProt P81908); assay: Inhibition of equine serum BChE using butyrylthiocholine iodide as substrate preincubated for 5 mins followed by substrate addition measured after 5 mins by Ellman's method
How it was run: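 Ellman's method with equine serum BChE and butyrylthiocholine iodide; DTNB read-out at 412 nm, 25 °C. Phosphate buffer pH 8.0. At least five concentrations (normally 10^-4 to 10^-9 M), each in triplicate, to build the inhibition curve. Data are means of at least three determinations.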

Rattus norvegicus [2] = assay: Toxicity in Wistar rat assessed as lipidperoxidation product level in kidney at 6 umol/100 g body weight, ip by fluorometric analysis relative to control; type: organism-based; conditions: in vivo
How it was run: (§1)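 Rats dosed i.p.; tissues taken after 24 h. For GSH/GSSG, tissue homogenized in 11 volumes of 0.2 M sodium phosphate (5 mM EDTA, pH 8.0) plus 4 volumes of 25% metaphosphoric acid and centrifuged 12 000 × g, 4 °C, 30 min; supernatant read photometrically (GSH) or fluorometrically (GSSG). Lipid peroxidation products measured as TBARS in 19-volume ice-cold saline homogenates, fluorometrically.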

Rattus norvegicus [3] = assay: Toxicity in Wistar rat assessed as total glutathione level in kidney at 6 umol/100 g body weight, ip by fluorometric analysis relative to control; type: organism-based; conditions: in vivo; how it was run: as §1
Rattus norvegicus [4] = assay: Toxicity in Wistar rat assessed as ethoxycoumarin-O-deethylation activity in liver measured as 7-hydroxycoumarin level at 6 umol/100 g body weight, ip by fluorometric analysis relative to control; type: organism-based; conditions: in vivo
Rattus norvegicus [5] = assay: Toxicity in Wistar rat assessed as GSSG level in kidney at 6 umol/100 g body weight, ip by fluorometric analysis relative to control; type: organism-based; conditions: in vivo; how it was run: as §1
Rattus norvegicus [6] = assay: Toxicity in Wistar rat assessed as body weight at 1 umol/100 g body weight, ip relative to control; type: organism-based; conditions: in vivo
Rattus norvegicus [7] = assay: Toxicity in Wistar rat assessed as liver weight at 1 umol/100 g body weight, ip relative to control; type: organism-based; conditions: in vivo
Rattus norvegicus [8] = assay: Toxicity in Wistar rat assessed as brain weight at 6 umol/100 g body weight, ip relative to control; type: organism-based; conditions: in vivo
Rattus norvegicus [9] = assay: Toxicity in Wistar rat assessed as GSH level in brain at 6 umol/100 g body weight, ip by fluorometric analysis relative to control; type: organism-based; conditions: in vivo
Rattus norvegicus [10] = assay: Toxicity in Wistar rat assessed as ethylmorphine-N-demethylation activity in liver measured as formaldehyde level at 6 umol/100 g body weight, ip by photometric analysis relative to control; type: organism-based; conditions: in vivo
Rattus norvegicus [11] = assay: Toxicity in Wistar rat assessed as GSH level in liver at 1 umol/100 g body weight, ip by fluorometric analysis relative to control; type: organism-based; conditions: in vivo
Rattus norvegicus [12] = assay: Toxicity in Wistar rat assessed as total glutathione level in liver at 1 umol/100 g body weight, ip by fluorometric analysis relative to control; type: organism-based; conditions: in vivo; how it was run: as §1
Rattus norvegicus [13] = assay: Toxicity in Wistar rat assessed as total glutathione level in brain at 1 umol/100 g body weight, ip by fluorometric analysis relative to control; type: organism-based; conditions: in vivo; how it was run: as §1
Rattus norvegicus [14] = assay: Toxicity in Wistar rat assessed as lipidperoxidation product level in liver at 6 umol/100 g body weight, ip relative to control; type: organism-based; conditions: in vivo
Rattus norvegicus [15] = assay: Toxicity in Wistar rat assessed as body weight at 6 umol/100 g body weight, ip relative to control; type: organism-based; conditions: in vivo
Rattus norvegicus [16] = assay: Toxicity in Wistar rat assessed as ethoxyresorufin-O-deethylation activity in liver measured as resorufin level at 6 umol/100 g body weight, ip by fluorometric analysis relative to control; type: organism-based; conditions: in vivo
How it was run: (§2)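 Rats dosed i.p.; after 24 h, liver homogenized 1:3 w/v in 0.1 M sodium phosphate pH 7.4 and centrifuged at 9000 × g, 4 °C, 20 min. Supernatant protein determined by the Biuret method. Ethoxyresorufin-O-deethylation measured fluorometrically as resorufin formed.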

Rattus norvegicus [17] = assay: Toxicity in Wistar rat assessed as GSH level in liver at 6 umol/100 g body weight, ip by fluorometric analysis relative to control; type: organism-based; conditions: in vivo
Rattus norvegicus [18] = assay: Toxicity in Wistar rat assessed as GSSG level in liver at 1 umol/100 g body weight, ip by fluorometric analysis relative to control; type: organism-based; conditions: in vivo; how it was run: as §1
Rattus norvegicus [19] = assay: Toxicity in Wistar rat assessed as lipidperoxidation product level in brain at 6 umol/100 g body weight, ip by fluorometric analysis relative to control; type: organism-based; conditions: in vivo; how it was run: as §1
Rattus norvegicus [20] = assay: Toxicity in Wistar rat assessed as GSSG level in liver at 6 umol/100 g body weight, ip by fluorometric analysis relative to control; type: organism-based; conditions: in vivo; how it was run: as §1
Rattus norvegicus [21] = assay: Toxicity in Wistar rat assessed as GSH level in brain at 1 umol/100 g body weight, ip by fluorometric analysis relative to control; type: organism-based; conditions: in vivo
Rattus norvegicus [22] = assay: Toxicity in Wistar rat assessed as GSH level in kidney at 6 umol/100 g body weight, ip by fluorometric analysis relative to control; type: organism-based; conditions: in vivo
Rattus norvegicus [23] = assay: Toxicity in Wistar rat assessed as ethoxycoumarin-O-deethylation activity in liver measured as 7-hydroxycoumarin level at 1 umol/100 g body weight, ip by fluorometric analysis relative to control; type: organism-based; conditions: in vivo
Rattus norvegicus [24] = assay: Toxicity in Wistar rat assessed as total glutathione level in kidney at 1 umol/100 g body weight, ip by fluorometric analysis relative to control; type: organism-based; conditions: in vivo; how it was run: as §1
Rattus norvegicus [25] = assay: Toxicity in Wistar rat assessed as lipidperoxidation product level in kidney at 1 umol/100 g body weight, ip by fluorometric analysis relative to control; type: organism-based; conditions: in vivo; how it was run: as §1
Rattus norvegicus [26] = assay: Toxicity in Wistar rat assessed as ethylmorphine-N-demethylation activity in liver measured as formaldehyde level at 1 umol/100 g body weight, ip by photometric analysis relative to control; type: organism-based; conditions: in vivo
Rattus norvegicus [27] = assay: Toxicity in Wistar rat assessed as GSH level in kidney at 1 umol/100 g body weight, ip by fluorometric analysis relative to control; type: organism-based; conditions: in vivo
Rattus norvegicus [28] = assay: Toxicity in Wistar rat assessed as lipidperoxidation product level in brain at 1 umol/100 g body weight, ip by fluorometric analysis relative to control; type: organism-based; conditions: in vivo; how it was run: as §1
Rattus norvegicus [29] = assay: Antialzheimer activity in Wistar rat scopolamine-induced cognition impairment model assessed as total exploration time at 1 umol/100 g body weight, ip treated for 5 mins prior to scopolamine-challenge by eight-arm radial maze test relative to control; type: functional
How it was run: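 Female 60-day-old Wistar rats (Han:Wist) trained in an eight-arm radial maze to error-free trials under 60 s on three consecutive days; each animal served as its own control. Test agent given i.p. in saline 5 min before scopolamine (0.05 mg/100 g b. wt., i.p. in saline). Errors plus baits not found after 10 min, and total searching time, recorded before and 20, 60, 120 min after scopolamine; n = 14, mean ± SEM.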

Rattus norvegicus [30] = assay: Toxicity in Wistar rat assessed as GSSG level in kidney at 1 umol/100 g body weight, ip by fluorometric analysis relative to control; type: organism-based; conditions: in vivo; how it was run: as §1
Rattus norvegicus [31] = assay: Toxicity in Wistar rat assessed as change in movement at 1 umol/100 g body weight, ip; type: organism-based; conditions: in vivo
Rattus norvegicus [32] = assay: Toxicity in Wistar rat assessed as total glutathione level in brain at 6 umol/100 g body weight, ip by fluorometric analysis relative to control; type: organism-based; conditions: in vivo; how it was run: as §1
Rattus norvegicus [33] = assay: Toxicity in Wistar rat assessed as GSSG level in brain at 1 umol/100 g body weight, ip by fluorometric analysis relative to control; type: organism-based; conditions: in vivo; how it was run: as §1
Rattus norvegicus [34] = assay: Toxicity in Wistar rat assessed as kidney weight at 1 umol/100 g body weight, ip relative to control; type: organism-based; conditions: in vivo
Rattus norvegicus [35] = assay: Toxicity in Wistar rat assessed as GSSG level in brain at 6 umol/100 g body weight, ip by fluorometric analysis relative to control; type: organism-based; conditions: in vivo; how it was run: as §1
Rattus norvegicus [36] = assay: Toxicity in Wistar rat assessed as kidney weight at 6 umol/100 g body weight, ip relative to control; type: organism-based; conditions: in vivo
Rattus norvegicus [37] = assay: Toxicity in Wistar rat assessed as lipidperoxidation product level in liver at 1 umol/100 g body weight, ip relative to control; type: organism-based; conditions: in vivo
Rattus norvegicus [38] = assay: Toxicity in Wistar rat assessed as ethoxyresorufin-O-deethylation activity in liver measured as resorufin level at 1 umol/100 g body weight, ip by fluorometric analysis relative to control; type: organism-based; conditions: in vivo; how it was run: as §2
Rattus norvegicus [39] = assay: Toxicity in Wistar rat assessed as total glutathione level in liver at 6 umol/100 g body weight, ip by fluorometric analysis relative to control; type: organism-based; conditions: in vivo
How it was run: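 Rats were dosed, killed 24 h later, and liver and other tissues were taken. Samples were homogenized in 11 vol 0.2 M sodium phosphate (5 mM EDTA, pH 8.0) plus 4 vol 25% metaphosphoric acid, then spun at 12 000 × g, 4 °C, 30 min. GSH was read photometrically and GSSG fluorometrically in the supernatant, alongside total glutathione.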

Rattus norvegicus [40] = assay: Toxicity in Wistar rat assessed as brain weight at 1 umol/100 g body weight, ip relative to control; type: organism-based; conditions: in vivo
Rattus norvegicus [41] = assay: Toxicity in Wistar rat scopolamine-induced cognition impairment model assessed as change in movement at 1 umol/100 g body weight, ip; type: organism-based; conditions: in vivo
How it was run: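 60-day-old female Wistar rats were trained in an eight-arm radial maze to no errors in under 60 s on 3 consecutive days; each rat served as its own control. Compound in saline was given i.p., then scopolamine (0.05 mg/100 g, saline, i.p.) 5 min later. Errors plus baits not found after 10 min and total searching time were recorded before and 20, 60 and 120 min after scopolamine; n = 14, mean ± SEM.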

Rattus norvegicus [42] = assay: Toxicity in Wistar rat assessed as protein content in liver at 1 umol/100 g body weight, ip by Biuret method relative to control; type: organism-based; conditions: in vivo; how it was run: as §2
Rattus norvegicus [43] = assay: Toxicity in Wistar rat assessed as protein content in liver at 6 umol/100 g body weight, ip by Biuret method relative to control; type: organism-based; conditions: in vivo; how it was run: as §2
Rattus norvegicus [44] = assay: Toxicity in Wistar rat assessed as liver weight at 6 umol/100 g body weight, ip relative to control; type: organism-based; conditions: in vivo

Cholinesterase, sequence (P81908 whole entry): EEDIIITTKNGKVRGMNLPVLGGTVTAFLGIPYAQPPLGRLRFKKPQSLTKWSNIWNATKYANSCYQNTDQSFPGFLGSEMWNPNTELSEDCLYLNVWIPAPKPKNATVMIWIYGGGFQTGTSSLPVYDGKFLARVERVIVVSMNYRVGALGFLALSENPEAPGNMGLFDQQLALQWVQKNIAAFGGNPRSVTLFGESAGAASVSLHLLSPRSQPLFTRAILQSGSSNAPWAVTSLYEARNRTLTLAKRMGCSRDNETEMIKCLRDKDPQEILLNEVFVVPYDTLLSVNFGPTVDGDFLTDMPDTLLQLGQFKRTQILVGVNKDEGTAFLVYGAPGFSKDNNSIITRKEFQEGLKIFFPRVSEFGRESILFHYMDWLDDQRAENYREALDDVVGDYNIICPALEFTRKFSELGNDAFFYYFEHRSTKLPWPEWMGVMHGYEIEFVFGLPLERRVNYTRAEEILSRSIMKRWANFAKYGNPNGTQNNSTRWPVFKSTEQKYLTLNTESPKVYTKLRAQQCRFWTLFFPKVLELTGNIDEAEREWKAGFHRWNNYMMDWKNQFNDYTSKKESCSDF
Acetylcholinesterase, sequence (O42275 whole entry): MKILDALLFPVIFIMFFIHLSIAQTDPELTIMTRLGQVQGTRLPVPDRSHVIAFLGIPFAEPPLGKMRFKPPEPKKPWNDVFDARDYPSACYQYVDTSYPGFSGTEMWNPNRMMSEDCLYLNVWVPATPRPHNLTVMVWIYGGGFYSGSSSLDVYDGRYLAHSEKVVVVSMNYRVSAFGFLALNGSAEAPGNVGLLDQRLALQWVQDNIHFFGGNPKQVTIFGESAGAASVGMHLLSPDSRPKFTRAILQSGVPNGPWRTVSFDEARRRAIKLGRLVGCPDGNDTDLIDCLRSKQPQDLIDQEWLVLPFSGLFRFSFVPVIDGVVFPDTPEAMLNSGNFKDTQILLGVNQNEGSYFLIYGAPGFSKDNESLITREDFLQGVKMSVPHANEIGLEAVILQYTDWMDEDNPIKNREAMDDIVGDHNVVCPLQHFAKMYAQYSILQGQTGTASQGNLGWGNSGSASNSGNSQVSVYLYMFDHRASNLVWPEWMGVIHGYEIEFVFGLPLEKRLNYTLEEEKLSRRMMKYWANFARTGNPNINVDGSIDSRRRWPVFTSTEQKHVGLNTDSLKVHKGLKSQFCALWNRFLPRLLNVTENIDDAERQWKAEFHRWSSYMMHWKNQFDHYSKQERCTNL

CC(C)NCc1cccc2[nH]c3cc(O)ccc3c12
Ratio IC50 [1]: 3.54
IC50 (Acetylcholinesterase): 43.5 µM
IC50 (Cholinesterase): 17.3 µM

Nc1c2c(nc3ccccc13)CCCC2 [TACRINE]
Activity (Rattus norvegicus [2]): 89.2 nmol/g
Activity (Rattus norvegicus [3]): 1800 µg/g
Activity (Rattus norvegicus [4]): 197 pmol/mg/min
Activity (Rattus norvegicus [5]): 171 µg/g
Activity (Rattus norvegicus [6]): 228 g
Activity (Rattus norvegicus [7]): 6.8 g
Activity (Rattus norvegicus [8]): 1.82 g
Activity (Rattus norvegicus [9]): 671 µg/g
Activity (Rattus norvegicus [10]): 0.44 nmol/mg/min
Activity (Rattus norvegicus [11]): 2542 µg/g
Activity (Rattus norvegicus [12]): 3378 µg/g
Activity (Rattus norvegicus [13]): 824 µg/g
Activity (Rattus norvegicus [14]): 62 nmol/g
Activity (Rattus norvegicus [15]): 219 g
Activity (Rattus norvegicus [16]): 100 pmol/mg/min
Activity (Rattus norvegicus [17]): 2310 µg/g
Activity (Rattus norvegicus [18]): 418 µg/g
Activity (Rattus norvegicus [19]): 154 nmol/g
Activity (Rattus norvegicus [20]): 431 µg/g
Activity (Rattus norvegicus [21]): 665 µg/g
Activity (Rattus norvegicus [22]): 1457 µg/g
Activity (Rattus norvegicus [23]): 207 pmol/mg/min
Activity (Rattus norvegicus [24]): 1821 µg/g
Activity (Rattus norvegicus [25]): 87.4 nmol/g
Activity (Rattus norvegicus [26]): 0.6 nmol/mg/min
Activity (Rattus norvegicus [27]): 1480 µg/g
Activity (Rattus norvegicus [28]): 123 nmol/g
Time (Rattus norvegicus [29]): 237 s
Activity (Rattus norvegicus [30]): 170 µg/g
Activity (Rattus norvegicus [31]): Toxic
Activity (Rattus norvegicus [32]): 822 µg/g
Activity (Rattus norvegicus [33]): 79.9 µg/g
Activity (Rattus norvegicus [34]): 0.65 g
Activity (Rattus norvegicus [35]): 75.6 µg/g
Activity (Rattus norvegicus [36]): 0.61 g
Activity (Rattus norvegicus [37]): 63.8 nmol/g
Activity (Rattus norvegicus [38]): 134 pmol/mg/min
Activity (Rattus norvegicus [39]): 3173 µg/g
Activity (Rattus norvegicus [40]): 1.77 g
Activity (Rattus norvegicus [41]): Toxic
Activity (Rattus norvegicus [42]): 61.8 mg/mL
Activity (Rattus norvegicus [43]): 65.5 mg/mL
Activity (Rattus norvegicus [44]): 6.2 g

CCN(C)Cc1cccc2oc3cc(OC)ccc3c12
IC50 (Acetylcholinesterase): > 50 µM

COc1ccc2c(c1)oc1cccc(CNC(C)C)c12
Ratio IC50 [1]: 0.86
IC50 (Acetylcholinesterase): 11.6 µM
IC50 (Cholinesterase): 13.5 µM

CC(C)NCc1cccc2oc3cc(O)ccc3c12
Ratio IC50 [1]: 1.23
IC50 (Acetylcholinesterase): 22.6 µM
IC50 (Cholinesterase): 18.4 µM

CCN(CC)Cc1cccc2[nH]c3cc(OC)ccc3c12
Ratio IC50 [1]: 2.54
IC50 (Acetylcholinesterase): 37.9 µM
IC50 (Cholinesterase): 14.9 µM
